From PubChem BioAssay
Runt-CBFb FRET: inhibitors of human RUNX1 Runt domain binding to CBFb; inhibition, % at 20 µM; 220,000 tested, 0.46% active; Cerulean-Runt/Venus-CBFb FRET ratio 530/480, 1 h; Q01196+Q13951;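 active = inhibition over about 50% at 20 µM in the single-dose screen, limit read from the data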;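 note: 0% = DMSO wells and 100% = excess unlabeled CBFb competitor control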
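Reagent – Venus-CBFb binding partner, 100 nM · Assay system – Cerulean-tagged RUNX1 Runt domain (FRET donor) fusion protein · Input – 100 nM per protein · Incubation – two 1 h room-temperature incubations shielded from light · Measured by – FRET fluorescence · Medium – Tris buffer pH 7.5 with salts and BSA · Benchmarks – unlabeled CBFb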
proKLK7 act: activators of human kallikrein-7 zymogen. activation, % at 7 µM. 370,000 tested, 0.9% active. purified proKLK7, EDANS-DABCYL substrate fluorescence; 100% is mature enzyme control, 0% vehicle;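 active = activation above the mean of all tested compounds plus 3 SD, computed per campaign excluding outliers beyond control limits, cut at about 13% in these data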
Runt-SMMHC FRET: Runt domain-CBFb-SMMHC interaction inhibition. inhibition, % at 20 µM. Q01196+Q13951. 220,000 tested, 0.74% active. Cerulean-Runt/Venus-CBFb-SMMHC FRET ratio 530/480, 1 h. AID 1434;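 active = mean inhibition across duplicate retests at 20 µM reaching about 50%, limit read from the data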;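 note: 0% = DMSO wells and 100% = wells with excess untagged CBFb-SMMHC; inhibitors lower the FRET ratio by blocking Runt binding to CBFb-SMMHC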
MEX-5 binding: C. elegans MEX-5 TCR-2 RNA binding activity; Q9XUB2; MEX-5/FITC-TCR2 RNA binding, fluorescence polarization; hits give low values; activity score (negative = inhibition of binding), % at 10 µM; 300,000 tested, 0.38% active; AID 1832;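 active = inhibition past about -25% in most replicates, and total fluorescence under double the plate's negative control median, limit read from the data; inconclusive = replicates evenly split on the limit, or fluorescence at least double controls; inactive = too little inhibition in most replicates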;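 note: 0% = DMSO and -100% = 5 µM competing unlabeled TCR2 RNA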
Target sequence (Q9XUB2 whole entry, looked up): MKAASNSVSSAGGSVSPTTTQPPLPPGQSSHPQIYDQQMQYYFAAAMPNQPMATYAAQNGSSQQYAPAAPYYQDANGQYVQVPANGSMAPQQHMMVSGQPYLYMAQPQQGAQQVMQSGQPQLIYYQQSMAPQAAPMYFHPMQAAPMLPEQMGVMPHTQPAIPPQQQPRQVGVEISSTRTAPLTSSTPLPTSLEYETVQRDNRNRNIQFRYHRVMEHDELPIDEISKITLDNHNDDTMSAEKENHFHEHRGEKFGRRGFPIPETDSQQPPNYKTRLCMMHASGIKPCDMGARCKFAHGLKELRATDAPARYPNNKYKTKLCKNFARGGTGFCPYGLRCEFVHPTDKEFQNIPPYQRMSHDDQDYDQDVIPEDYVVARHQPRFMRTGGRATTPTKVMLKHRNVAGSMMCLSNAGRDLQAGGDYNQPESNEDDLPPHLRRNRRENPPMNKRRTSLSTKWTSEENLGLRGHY
RanGTP-Imp inh: inhibitors of RanGTP-importin-beta interaction, primary screen, biochemical, FRET, CFP-Ran, YFP-importin-beta, homogeneous. cell-free CFP-Ran/YFP-importin-beta FRET ratio. inhibition, % (no concentration beside the values). 300,000 tested, 1.1% active;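 active = more than half of the replicate wells show a fall in the fluorescence ratio signal beyond about 16%, limit read from the data, passing the limit was not always enough; inconclusive = exactly half of the replicate wells pass the set limit; inactive = fewer than half of replicates pass the limit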;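 note: 0% = DMSO wells and 100% = Ran loaded with GDP instead of GTP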
Active calls of the source: *; ? = inconclusive; · = no result given. Only some compounds are listed: those with a hit (about 2.1% of all), similar ones and a draw of the others.

SMILES	Runt-CBFb FRET	proKLK7 act	Runt-SMMHC FRET	MEX-5 binding	RanGTP-Imp inh
Clc1ccc(C2=CC(c3ccco3)n3ncnc3N2)cc1 (configuration not stated)	·	3	-78	-91*	-83
Nc1c(Cl)ncnc1N/N=C/c1ccccn1	36	0	78*	·	·
O=c1[nH]cnc2nn(-c3ccccc3)nc12	-2	-3	-2	1	-1
CN(C)c1ncnc2c1C(c1ccccc1)C(C)(C)O2 (configuration not stated)	·	0	·	·	·
CCCCn1nc(NC(=O)CCC)c2cc3cc(OC)ccc3nc21	·	-5	·	3	71*
CSc1sccc1/C=C(/C#N)C(=O)c1ccco1	·	0	·	-27*	-3
Cc1cccc(/C=C/c2nc3ccccc3c(=O)[nH]2)c1	0	0	1	4	6
CCCCn1nc(NC(=O)c2cccs2)c2cc3cc(OC)ccc3nc21	67*	-14	78*	-1	129*
O=C1c2ccccc2C(=O)c2c1cccc2N(CCO)CCO	·	1	·	-42*	-9
CCOC(=O)C(C(=O)OCC)c1cc(Br)c2noc3c2c1C(=O)c1ccccc1-3	-32	-2	-255	-32*	-74
CCC(C)Sc1ccc(-c2nc3cnccn3c2NC2CCCCC2)cc1 (configuration not stated)	·	-20	·	-12	30*
CC(NS(=O)(=O)c1ccc(Cl)cc1)C(=O)OCC(=O)Nc1ccc(N(C)C)cc1 (configuration not stated)	·	0	·	·	·
CCOc1cc(/C=C2\CCCc3c2nc2ccccc2c3C(=O)O)ccc1OC	·	5	·	-16	47*
C=CCNc1nc(N2CCCCC2)c(C#N)c2c1CN(Cc1ccccc1)CC2	10	-5	0	0	52*
Cc1ccc(NC(=O)c2cc3ccccc3oc2=N)cc1	·	0	·	1	-6
O=[N+]([O-])c1ccc(/C=N/Nc2ncccc2[N+](=O)[O-])s1	·	0	·	-2	-2
CCCn1nc(NC(=O)COC)c2cc3cccc(C)c3nc21	·	7	·	0	38*
O=C1COc2ccc(C(=O)/C=C/c3ccccc3)cc2N1	0	1	4	0	1
CC(C(=O)O)N1C(=O)/C(=C/C=C/c2ccco2)SC1=S (configuration not stated)	·	1	4	-87*	-12
COC(=O)C1CCN(c2cc(=O)n(C3CCCCC3)c(=O)[nH]2)CC1	0	0	0	4	63*
CCCn1nc(C(=O)Nc2ccc(S(=O)(=O)Nc3nccs3)cc2)c2ccccc2c1=O	-2	-1	-7	-41*	-4
COc1cccc(CN2CCC2(C)C(=O)Nc2ccc3c(c2)CCN3C(C)=O)c1F (configuration not stated)	·	0	·	·	·
Clc1ccccc1C1=CC(c2ccco2)n2ncnc2N1 (configuration not stated)	10	9	81	-9	43*
COCCN(Cc1nc(-c2ccc(-c3ccccc3)cc2)oc1C)C(C)C	·	0	·	-5	-4
CN(C)c1ccc(/C=N/NC(=O)c2ccccn2)cc1	-4	-1	-13	15	0
SMILES	Runt-CBFb FRET	proKLK7 act	Runt-SMMHC FRET	MEX-5 binding	RanGTP-Imp inh
Cc1ccc[n+](-c2[nH]c(=O)sc2/C=N/NC(=O)c2ccccc2[O-])c1	-1	-1	0	-27*	0
C(=N\NC1=Nc2cccc3cccc1c23)/c1ccccc1	-14	1	-27	-11	0
CCN(CC)c1nc2ccccc2nc1C(C#N)C(=O)NCCc1ccccc1 (configuration not stated)	34	0	59*	?	52*
CCOc1ccccc1NC(=O)C1CCCN(S(=O)(=O)c2ccc3c(c2)CCCN3C(C)=O)C1 (configuration not stated)	·	0	·	·	·
CC(=O)c1cc(NC(=O)c2cccc(C(F)(F)F)c2)c(=O)oc1/C=C/N(C)C	-25	0	-17	-36*	-1
CCOC(=O)N1CC(C)N(CC(O)CN2CCOCC2)CC1C (configuration not stated)	·	-1	·	·	·
COc1cc(C)c(Cl)cc1S(=O)(=O)N1CCSC1	·	0	·	0	1
